Data as given in article PMC10622838 (The Journal of Biological Chemistry, 2023).

Key:
EoL-1 cells = assay: cAMP accumulation; format: cell-based, human; details: from combined Fig. 5F and Fig. 5H
GPR114 = assay: CRE-Luc assay, GPR114 overexpressed in HEK293T cells; format: cell-based, human
In short: (§1)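 HEK293T cells plated in DMEM + 10% FBS 24 h before polyethylenimine co-transfection with receptor in pcDNA3.1, rat insulin II promoter CRE-firefly luciferase, and phRLuc-N1 Renilla control. Cells were reseeded at 80,000/well 6 h later, serum-starved 4 h at 36 h, then given synthetic peptide in DMSO for 4 h. Firefly luminescence (Steady-Glo) was normalised to RLuc (3 μM coelenterazine h). Mean ± SD, ≥3 independent experiments.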

GPR64 = assay: CRE-Luc assay, GPR64 overexpressed in HEK293T cells; format: cell-based, human
In short: as §1

[1] = tested on: GPR114-A230M (CTF-only, compromised TA); assay: CRE-luciferase reporter assay, GPR114-A230M; format: cell-based, human; details: HEK293T, thrombin 4 h, FLuc/RLuc ratio, Fig. 4C
PAR1-GPR56 fusion / G13 = assay: G13 GTPγS binding kinetics, PAR1-GPR56 fusion Sf9 membranes; format: biochemical, human; details: Fig. S1A

TYFAVLM [P7 GPR114-AP]
target specificity of cAMP stimulation in EoL-1 cells (conclusion) (EoL-1 cells): promiscuously stimulates cAMP accumulation via a yet to be determined GPCR | activation in CRE-Luc assay (GPR114; GPR114, Fig. 5H, as summarised in Discussion): did not activate GPR114 nor GPR64 | CRE-Luc activity (stimulation) (GPR114; TA-compromised (ΔTA) 7TM version of GPR114, Fig. 5H): did not stimulate cAMP production in any condition | CRE-Luc activity (stimulation) (GPR114; full length GPR114, Fig. 5H): did not stimulate cAMP production in any condition | activation in CRE-Luc assay (GPR64; GPR64, Fig. 5H, as summarised in Discussion): did not activate GPR114 nor GPR64 | CRE-Luc activity (stimulation) (GPR64; TA-compromised (ΔTA) 7TM version of GPR64, Fig. 5H): did not stimulate cAMP production in any condition | CRE-Luc activity (stimulation) (GPR64; full length GPR64, Fig. 5H): did not stimulate cAMP production in any condition

Thrombin
thrombin-dependent CRE-luciferase activation [1]: not stimulated by thrombin | thrombin-dependent activation of purified G13 (PAR1-GPR56 fusion / G13): strong thrombin-dependent activation of purified G13
